# Screens: PubChem BioAssay, several laboratories
# An excerpt weighted towards active compounds, which were near 2.2% of everything screened.
# Ba/F3 V617F tox = loss of viability in JAK2V617F-driven Ba/F3 cells; Ba/F3 EpoR-JAK2V617F viability, ATP luminescence; inhibition, % at 5.6 µM; AID 1446; 220,000 compounds, 1.1% hits;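 active = inhibition above the campaign mean plus 3 SD over all tested compounds, cut at about 24% in these data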;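 also: cytokine-independent growth of Ba/F3 cells driven by EpoR plus mutant JAK2; 0% = DMSO-treated cells and 100% = JAK inhibitor I control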
# BaF3 parental = reduces parental Ba/F3 cell viability, JAK2V617F counter-screen | CellTiter-Glo ATP luminescence | inhibition, % at 5.6 µM | 220,000 compounds, 1.1% hits | AID 1486;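 active = inhibition above a per-campaign cutoff, the mean inhibition of all tested compounds plus 3 SD, cut at about 27% in these data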;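 also: 0% = DMSO wells and 100% = JAK Inhibitor I control wells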
# APP transl inh = APP translation inhibition | 190,000 compounds, 0.82% hits | inhibition, % at 2 µM | SH-SY5Y APP 5'UTR-luciferase reporter, luminescence;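 active = inhibition above a set limit, derived from the sample mean plus 3 SD, cut at about 45% in these data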
# bCat nuc transl = alters nuclear translocation of beta-catenin in HeLa cells; nuclear translocation activity, % at 5 µM; 190,000 compounds, 0.3% hits; immunofluorescence imaging;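 active = nuclear translocation activity above 50% at 5 µM, with a well cell count of 50 or more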;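 also: per-cell ratio of nuclear to cytoplasmic median beta-catenin stain intensity; plate controls were DMSO negative control for no effect and GSK-3 inhibitor IX positive control for full effect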
#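 assay system = human HeLa cells, endogenous beta-catenin | times = compound treatment 24 h, 37°C, 5% CO2 | detection = Anti-beta-catenin immunofluorescence on PFA-fixed, Triton-permeabilized cells, DAPI nuclei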
# MT stabilize HCS = stabilizes microtubules in HeLa cells; HeLa tubulin immunostaining HCS, 24 h; share of cells brighter than vehicle mean+2SD; AID 2205; % tubulin-high responders, % at 10 µM; 200,000 compounds, 0.83% hits;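 active = plate Z-score above 3 for both tubulin-high and condensed-nucleus cell shares, with cell loss under 80%, at 10 µM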;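 also: anti alpha tubulin signal scored within the nucleus-defined area of each cell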
# IEC-6 tox = kills IEC-6 intestinal cells in KLF5 counter-screen; inhibition, % at 5 µM; IEC-6 cytotoxicity, luminescence viability; 290,000 compounds, 0.78% hits; in the data active = inhibition above about 22%;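 also: 0% = plate median of test compound wells and 100% = cytotoxic reference compound wells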
# Numbers without * were called inactive; . = not tested or not shown.
SMILES,Ba/F3 V617F tox,BaF3 parental,APP transl inh,bCat nuc transl,MT stabilize HCS,IEC-6 tox
CCC(CO)N=CC1=C(O)CC(c2ccccc2)CC1=O (centres undefined),.,.,.,.,.,3.0
O=C1CCCN2N=C(SCC(=O)Nc3ccc(F)cc3F)SC2=N1,.,.,.,.,.,-1.3
O=C(c1cc([N+](=O)[O-])ccc1N1CCOCC1)N1CCOCC1,3.0,5.2,-3.3,0.2,5.0,1.6
CCOc1cc(S(=O)(=O)NCc2ccc3c(c2)OCO3)c(C)cc1C,2.7,6.2,4.8,.,1.5,4.2
CC(C)(O)c1[nH]c2ccc(C#N)cc2c1C(C)(C)O,.,.,.,.,.,-10.2
CCOC(=O)Nc1c(C(=O)OC)[nH]c2cc(OC)ccc12,17.1,18.4,-3.4,4.5,36.2*,16.1
COc1ccccc1N1CCN(Cc2cc(Br)c(O)c3ncccc23)CC1,98.0*,85.7*,20.8,.,10.1,0.9
Cc1cc(-c2nnc3n2N=C(c2ccc(-c4ccccc4)cc2)CS3)n[nH]1,0.9,5.1,-26.5,-3.1,8.0,-2.8
COCCNC(=O)c1cc(-c2ccccn2)nc2ccc(S(=O)(=O)N3CCC(C)CC3)cc12,.,.,.,.,.,0.9
COc1ccc(N(CC(=O)Nc2cc(Cl)ccc2OC)S(=O)(=O)c2c(C)noc2C)cc1,8.0,54.3*,53.8*,-0.4,15.7*,2.8
CCOC(=O)COn1c(-n2nc(C)cc2C)nc2ccccc2c1=O,.,.,.,.,.,3.0
C#CCSc1nnc(-c2c[nH]c3ccccc23)n1C,30.1*,48.5*,-53.8,-0.1,1.8,-0.9
Cc1cccc(Nc2nc(N)nc(-c3oc4ccccc4c3C)n2)c1,-4.6,3.8,.,27.4,.,11.5
COC(=O)Cc1n[nH]c(=S)[nH]c1=O,-1.7,4.4,49.6*,1.0,5.2,-5.9
CCOC(=O)c1[nH]c2ccc(OC)cc2c1NC(=S)N1CCN(c2ccccc2OC)CC1,0.5,-1.5,15.6,1.9,20.1*,12.2
Cn1c(-c2ccc3c(c2)OCO3)cnc1NCc1ccccc1,-1.4,8.8,-7.0,4.4,20.5*,0.0
COc1ccc(-c2cn(-c3ccccc3)nc2C(=O)O)cc1OC,.,.,.,.,.,1.3
O=C(Cc1ccccc1)NCc1ccc(-n2cccc2)cc1,7.6,4.8,1.0,52.4*,4.4,5.1
CC(=O)Nc1ccc(/C=N/Nc2nc3ccccc3[nH]2)cc1,6.0,-0.9,-20.0,-1.3,4.5,-1.9
CC(=O)N1c2ccc(S(=O)(=O)NCc3ccco3)cc2CC1C (centres undefined),.,.,.,.,.,-4.0
Cc1cccc(NC(=O)N2CCCCCC2)c1,.,.,.,.,.,3.8
CCOC(=O)COc1cc(-n2c(=S)[nH]c3cc(OC)c(OC)cc3c2=O)c(Cl)cc1Cl,-1.3,2.2,-3.5,-1.5,9.2*,-4.6
CN(C)S(=O)(=O)c1ccc(C(=O)OCC2CCCO2)cc1 (centres undefined),.,.,.,.,.,2.2
COc1ccc(CNC(=O)CN(C(=O)CCC(=O)Nc2nccs2)c2cccc(C)c2)cc1,.,.,.,.,.,1.5
COc1ccc(N(C)C(=O)C2CCCN2S(=O)(=O)c2cccc3nsnc23)cc1 (centres undefined),.,.,.,.,.,4.1
SMILES,Ba/F3 V617F tox,BaF3 parental,APP transl inh,bCat nuc transl,MT stabilize HCS,IEC-6 tox
COc1ccc(C(=O)N/C(=C\c2ccccc2)C(=O)NCc2cccnc2)cc1,.,.,.,.,.,0.0
CN1\C(=C/C=C/C=C/C=[N+](C)C)C(C)(C)c2ccccc21,37.9*,32.9*,10.4,.,90.5,-6.9
O=C1C=CC(O)(c2cc(=O)c3c(O)cc(O)cc3o2)C=C1,44.1*,47.2*,40.8,29.0,59.1,0.6
CCN1CCN(C(=O)c2ccc(Cl)c(S(=O)(=O)N3CCCCC3)c2)CC1,.,.,.,.,.,2.7
COc1cc(C(=O)c2cocc2C(=O)c2ccc3c(c2)OCO3)cc(OC)c1OC,71.3*,77.8*,.,1.3,.,77.4*
COc1cc(C)c(Cl)c(C)c1S(=O)(=O)NCc1cccnc1,-1.0,4.0,45.6*,.,2.9,-8.8
Cn1c(CNC(=O)C(Cc2ccccc2)NC(=O)c2ccccc2F)cc(=O)n(C)c1=O (centres undefined),.,.,.,.,.,3.2
O=C(NCCc1csc(-c2cccnc2)n1)c1ccco1,-3.9,96.2*,3.4,-0.6,2.2,4.3
Cc1cnc(NC(=O)Nc2ccccc2)c(C)n1,.,.,.,.,.,5.8
O=S(=O)(c1ccc(Cl)cc1)N1CCCc2ccccc21,.,.,.,.,.,2.4
CCOC(=O)c1cnc2c(ccc3ccccc32)c1NCCCN(C)C,.,.,.,.,.,-0.3
Cc1ccc(S(=O)(=O)N(CC(=O)N=Nc2c(O)[nH]c3ccccc23)c2ccc(C)c(C)c2)cc1,-3.4,2.2,-5.2,17.9,19.7*,4.3
NC(N)=NC(N)=Nc1ccc(SC(F)(F)F)cc1,75.1*,67.1*,15.9,0.8,4.6,34.6*
COc1ccc(CCNc2nc(-c3ccncc3)cs2)cc1OC,0.8,0.2,.,2.1,.,3.8
CCc1c(C)c(C#N)c2nc3ccccc3n2c1Cl,-5.6,-2.9,95.0*,-2.2,8.9,-5.7
CCOC(=O)C(C)Oc1cccc2c(=O)n(CC(=O)NCCc3ccccc3)ccc12 (centres undefined),2.3,4.5,.,0.9,.,-1.0
CCOc1ccccc1NC(=O)CC1Nc2cc(C)c(C)cc2NC1=O (centres undefined),0.2,5.7,6.2,.,22.9*,2.8
CC(C)NC(=O)C(c1ccc(F)cc1)N(C(=O)CCC(=O)Nc1ccccn1)C1CCCC1 (centres undefined),.,.,.,.,.,0.6
Cc1ccc(OCC(=O)NNC(=S)NC(=O)C2CCCCC2)c(C)c1,.,.,.,.,.,3.3
CN1/C(=C\C=O)C(C)(C)c2ccccc21,39.4*,48.5*,10.1,-3.6,7.1,3.9
C#CC[N+](CC)(CC)CC#Cc1ccccc1,59.1*,62.2*,.,0.7,.,0.7
Cc1[nH]c2ccccc2c1CCN(Cc1cccnc1)C(=S)Nc1cccc(F)c1,26.8*,29.7*,-21.5,0.3,1.6,1.6
O=C(Nc1nccs1)[C@@H]1CCCN1C(=O)c1cccs1,-1.6,104.1*,-7.5,-5.0,4.3,-4.9
OCCN1CCN(Cc2cc(Cl)c3cccnc3c2O)CC1,-5.3,0.2,0.3,.,1.6,-2.7
O=C(C1Cc2ccccc2CN1C(=O)c1ccccc1)N1CCN(c2ccccc2)CC1 (centres undefined),58.1*,47.0*,.,1.2,.,0.9
Oc1c(CN2CCN(c3ccccn3)CC2)cc(Cl)c2cccnc12,-1.6,3.6,78.1*,1.9,8.9,-5.4
COc1cc(/C=C2/NC(=O)N(c3cccc(Cl)c3)C2=O)ccc1O,100.1*,75.7*,55.3*,7.2,3.0,21.3
